The source of these data is ChEMBL document CHEMBL2029303, “Syntheses and biological studies of novel spiropiperazinyl oxazolidinone antibacterial agents using a spirocyclic diene derived acylnitroso Diels-Alder reaction” (Bioorg Med Chem, 2012).

For orientation: MIC means the lowest concentration found to suppress growth. The CC50 is the concentration at which the toxic effect on the cells reaches its halfway point. High values mean lower toxicity to the cells, low ones greater toxicity to the cells.

Structures are written as SMILES. Values after ≈ are worked out from the molar mass of the structure shown. Active and inactive are the calls of the source. No cut-off for these calls is given here.

The test system of data set [1] is Mycobacterium tuberculosis. As to the kind of experiment: Antimycobacterial activity against Mycobacterium tuberculosis H37Rv grown in iron-deficient glycerol-alanine-salts media. It counts as functional.
For data set [2], the system named is Bacillus subtilis. As to the kind of experiment: Antibacterial activity against Bacillus subtilis ATCC 6633 at 50 uL of 2 mM solution of compound in 1:9 DMSO/MeOH after 24 hrs by agar diffusion method. It counts as functional. In outline: (§1)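 Agar diffusion assay against representative Gram-positive and Gram-negative bacteria and Mycobacterium vaccae; the read-out is the diameter of the inhibition zone around the applied compound, measured in mm.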

The subject of data set [3] is Staphylococcus aureus. As to the kind of experiment: Antibacterial activity against Staphylococcus aureus SG 511 at 50 uL of 2 mM solution of compound in 1:9 DMSO/MeOH after 24 hrs by agar diffusion method. It counts as functional. In outline:
as §1
On the technique in general: Agar diffusion results depend on both activity and mobility in agar.

In data set [4] the test system is Staphylococcus aureus. The data set can be described thus: Antibacterial activity against Staphylococcus aureus SG 511 assessed as clear inhibition zone at 50 uL of 2 mM solution of compound in 1:9 DMSO/MeOH after 24 hrs by agar diffusion method. The class given is functional. In outline:
as §1

For data set [5], the system named is Staphylococcus aureus. The data set can be described thus: Antibacterial activity against methicillin-resistant Staphylococcus aureus 134/93 assessed as clear inhibition zone at 50 uL of 2 mM solution of compound in 1:9 DMSO/MeOH after 24 hrs by agar diffusion method. The class given is functional. In outline: (§2)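 Agar diffusion screen; read-out is the diameter of the inhibition zone, in mm.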

Data set [6] has as its system Enterococcus faecalis. As to the kind of experiment: Antibacterial activity against vancomycin-resistant Enterococcus faecalis 1528 assessed as unclear inhibition zone at 50 uL of 2 mM solution of compound in 1:9 DMSO/MeOH after 24 hrs by agar diffusion method. It counts as functional. In outline:
as §2

The test system of another data set is Escherichia coli. The data set can be described thus: Antibacterial activity against Escherichia coli SG 458 at 50 uL of 2 mM solution of compound in 1:9 DMSO/MeOH after 24 hrs by agar diffusion method. It counts as functional. An outline of the steps: as §1
The subject of data set [7] is Pseudomonas aeruginosa. As to the kind of experiment: Antibacterial activity against Pseudomonas aeruginosa SG 137 at 50 uL of 2 mM solution of compound in 1:9 DMSO/MeOH after 24 hrs by agar diffusion method. The class given is functional. In outline: as §1
Data set [8] relates to Pseudomonas aeruginosa. The data set can be described thus: Antibacterial activity against Pseudomonas aeruginosa K799/61 assessed as clear inhibition zone at 50 uL of 2 mM solution of compound in 1:9 DMSO/MeOH after 24 hrs by agar diffusion method. The class given is functional, organism-based. An outline of the steps: as §1
The test system of data set [9] is Mycolicibacterium vaccae. As to the kind of experiment: Antimycobacterial activity against Mycobacterium vaccae IMET 10670 at 50 uL of 2 mM solution of compound in 1:9 DMSO/MeOH after 24 hrs by agar diffusion method. It counts as functional. An outline of the steps: as §1
Data set [10] has as its system Mycolicibacterium vaccae. As to the kind of experiment: Antimycobacterial activity against Mycobacterium vaccae IMET 10670 assessed as unclear inhibition zone at 50 uL of 2 mM solution of compound in 1:9 DMSO/MeOH after 24 hrs by agar diffusion method. It counts as functional. In outline:
as §1

In data set [11] the test system is Mycobacterium tuberculosis. The data set can be described thus: Antimycobacterial activity against Mycobacterium tuberculosis H37Rv grown in glycerol-alanine-salts media. The class given is functional.
The subject of data set [12] is Bacillus subtilis. The data set can be described thus: Antibacterial activity against Bacillus subtilis ATCC 6633 assessed as partial clear inhibition zone at 50 uL of 2 mM solution of compound in 1:9 DMSO/MeOH after 24 hrs by agar diffusion method. The class given is functional. In outline: as §1
Data set [13] has as its system Bacillus subtilis. As to the kind of experiment: Antibacterial activity against Bacillus subtilis ATCC 6633 assessed as clear inhibition zone at 50 uL of 2 mM solution of compound in 1:9 DMSO/MeOH after 24 hrs by agar diffusion method. It counts as functional. In outline:
as §1

In data set [14] the test system is Staphylococcus aureus. As to the kind of experiment: Antibacterial activity against methicillin-resistant Staphylococcus aureus 134/93 at 50 uL of 2 mM solution of compound in 1:9 DMSO/MeOH after 24 hrs by agar diffusion method. It counts as functional. In outline: as §2
In data set [15] the test system is Pseudomonas aeruginosa. The data set can be described thus: Antibacterial activity against Pseudomonas aeruginosa K799/61 at 50 uL of 2 mM solution of compound in 1:9 DMSO/MeOH after 24 hrs by agar diffusion method. It counts as functional. In outline: as §1
The test system of data set [16] is Mycolicibacterium vaccae. The data set can be described thus: Antimycobacterial activity against Mycobacterium vaccae IMET 10670 assessed as partial clear inhibition zone at 50 uL of 2 mM solution of compound in 1:9 DMSO/MeOH after 24 hrs by agar diffusion method. The class given is functional. In outline:
as §1

Data set [17] relates to Staphylococcus aureus. As to the kind of experiment: Antibacterial activity against methicillin-sensitive Staphylococcus aureus ATCC 29213. It counts as functional.
Data set [18] concerns Staphylococcus aureus. The data set can be described thus: Antibacterial activity against methicillin-resistant Staphylococcus aureus ATCC 700699. The class given is functional.
Data set [19] has as its system Enterococcus faecalis. As to the kind of experiment: Antibacterial activity against vancomycin-resistant Enterococcus faecalis 1528 at 50 uL of 2 mM solution of compound in 1:9 DMSO/MeOH after 24 hrs by agar diffusion method. It counts as functional. An outline of the steps:
as §2

In data set [20] the test system is Staphylococcus aureus. As to the kind of experiment: Antibacterial activity against methicillin-resistant Staphylococcus aureus ATCC 700699 in presence of 50% mouse serum. It counts as functional. In outline:
(§3)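 MIC assay run with 50% mouse or human serum added to gauge protein-binding effect. Fold shift is calculated as the MIC with serum over the MIC without serum.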

Data set [21] deals with Staphylococcus aureus. As to the kind of experiment: Antibacterial activity against methicillin-resistant Staphylococcus aureus ATCC 700699 in presence of 50% human serum. The class given is functional. In outline:
as §3

Data set [22] concerns Staphylococcus aureus. The data set can be described thus: Ratio of MIC methicillin-resistant Staphylococcus aureus ATCC 700699 in presence of 50% mouse serum to MIC for […]. The class given is functional. An outline of the steps:
as §3

For data set [23], the system named is Staphylococcus aureus. As to the kind of experiment: Ratio of MIC methicillin-resistant Staphylococcus aureus ATCC 700699 in presence of 50% human serum to MIC for […]. It counts as functional. In outline: as §3
Data set [24] can be described thus: Cytotoxicity against human HepG2 cells. The class given is cell-based.
For data set [25], the system named is Staphylococcus aureus. As to the kind of experiment: Antibacterial activity against Staphylococcus aureus SG 511 assessed as partial clear inhibition zone at 50 uL of 2 mM solution of compound in 1:9 DMSO/MeOH after 24 hrs by agar diffusion method. It counts as functional. An outline of the steps:
as §1

Data set [26] has as its system Enterococcus faecalis. The data set can be described thus: Antibacterial activity against vancomycin-resistant Enterococcus faecalis 1528 assessed as partial clear inhibition zone at 50 uL of 2 mM solution of compound in 1:9 DMSO/MeOH after 24 hrs by agar diffusion method. It counts as functional. An outline of the steps: as §2

Take `CC(=O)NC[C@H]1CN(c2ccc(N3CCOCC3)c(F)c2)C(=O)O1` [LINEZOLID]: in [1], the MIC is 0.4 µM.

As to `CC(C)(C)OC(=O)N1OC2CCC1C21CCN(c2ccc(N3C[C@H](CN)OC3=O)cc2F)CC1` (stereo partly drawn), the “diameter of the inhibition zone (DIZ)” value came out at 12 mm in the data set on Bacillus subtilis [2]; 10 mm in the data set with Staphylococcus aureus [3]; 13 mm with Staphylococcus aureus [4]; 14 mm with Staphylococcus aureus [5]; 14 mm in the data set on Enterococcus faecalis [6]; 10 mm in the data set with Escherichia coli. Moreover, the “diameter of the inhibition zone (DIZ)” value turned out to be 0 mm in the data set with Pseudomonas aeruginosa [7], 18 mm with Mycolicibacterium vaccae [9] and 25 mm with Mycolicibacterium vaccae [10]. For the same molecule, in the data set with Pseudomonas aeruginosa [8], the “diameter of the inhibition zone (DIZ)” value is “Active”.

`CC(C)(C)OC(=O)N1OC2CCC1C21CCN(c2ccc(N)cc2F)CC1` (stereo not drawn): the MIC in data set [11] and in data set [1] was over 128 µM in each case.

In the case of `CC(C)(C)OC(=O)N1OC2CCC1C21CCN(c2ccc(N3C[C@H](CO)OC3=O)cc2F)CC1` (stereo partly drawn), the “diameter of the inhibition zone (DIZ)” value in the data set with Bacillus subtilis [2] was 23.5 mm; in the data set with Bacillus subtilis [12], 30 mm; with Bacillus subtilis [13], 28 mm; in the data set with Staphylococcus aureus [3], 22 mm; with Staphylococcus aureus [14], 24 mm; with Escherichia coli, 0 mm. Besides, the “diameter of the inhibition zone (DIZ)” value with Pseudomonas aeruginosa [7] was found to be 0 mm; in the data set with Pseudomonas aeruginosa [15], 0 mm; in the data set on Mycolicibacterium vaccae [16] it was 30 mm; with Enterococcus faecalis [19] it was 22 mm. For the same molecule, the MIC in the data set on Staphylococcus aureus [17] was over 64 µg/mL; in the data set on Staphylococcus aureus [18], 32 µg/mL (≈ 67 µM); in the data set on Staphylococcus aureus [20] it was over 64 µg/mL; in the data set on Staphylococcus aureus [21], over 34 µg/mL; in data set [11], 97 µM; in data set [1], over 128 µM. Further, the Ratio in the data set on Staphylococcus aureus [22] and with Staphylococcus aureus [23] was over 2 throughout. Further, the CC50 in [24] is over 100 µM.

`CC(C)(C)OC(=O)N1OC2CCC1C21CCN(c2ccc(NC(=O)OCc3ccccc3)cc2F)CC1` (stereo not drawn): the MIC in data set [11] and in data set [1] was over 128 µM in each case.

Take `CC(=O)NC[C@H]1CN(c2ccc(N3CCC4(CC3)C(O)CCC4NC(=O)OC(C)(C)C)c(F)c2)C(=O)O1` (stereo partly drawn): the “diameter of the inhibition zone (DIZ)” value came out at 14 mm in the data set on Bacillus subtilis [2]; 19 mm in the data set on Bacillus subtilis [13]; 16 mm in the data set with Staphylococcus aureus [25]; 14 mm in the data set on Staphylococcus aureus [14]; 18 mm in the data set with Staphylococcus aureus [5]; 18 mm with Enterococcus faecalis [26]. Also, the “diameter of the inhibition zone (DIZ)” value is given as 0 mm in the data set with Escherichia coli; 0 mm with Pseudomonas aeruginosa [7]; 0 mm in the data set with Pseudomonas aeruginosa [15]; 13 mm with Mycolicibacterium vaccae [16]; 15 mm in the data set on Enterococcus faecalis [19]. Further, the MIC in [11] and in data set [1] was over 128 µM each time.

Turning to `CC(=O)NC[C@H]1CN(c2ccc(N3CCC4(CC3)C3CCC4N(C(=O)OC(C)(C)C)O3)c(F)c2)C(=O)O1` (stereo partly drawn), the “diameter of the inhibition zone (DIZ)” value in the data set on Bacillus subtilis [2] turned out to be 25 mm; in the data set with Bacillus subtilis [13], 27 mm; in the data set with Staphylococcus aureus [3] it was 18 mm; in the data set with Staphylococcus aureus [25], 22 mm; in the data set on Staphylococcus aureus [14], 25 mm; in the data set on Escherichia coli, 0 mm. For the same molecule, the “diameter of the inhibition zone (DIZ)” value with Pseudomonas aeruginosa [7] is listed as 0 mm; in the data set on Pseudomonas aeruginosa [15], 0 mm; in the data set on Mycolicibacterium vaccae [9], 24 mm; in the data set with Mycolicibacterium vaccae [16], 37 mm; in the data set with Enterococcus faecalis [19], 23 mm. The MIC in the data set with Staphylococcus aureus [17] came to 64 µg/mL (≈ 123 µM); with Staphylococcus aureus [18], 16 µg/mL (≈ 30.9 µM); with Staphylococcus aureus [20], 32 µg/mL; in the data set on Staphylococcus aureus [21], 62 µg/mL; in data set [11], 24.4 µM; in [1], 22 µM. Also, the Ratio in the data set with Staphylococcus aureus [22] was found to be 2; in the data set with Staphylococcus aureus [23], 4. In data set [24], this molecule had a CC50 of over 100 µM.

For the molecule `CCCC(=O)OC[C@H]1CN(c2ccc(N3CCC4(CC3)C3CCC4N(C(=O)OC(C)(C)C)O3)c(F)c2)C(=O)O1` (stereo partly drawn), the values for the MIC in data set [11] and in [1] were 19.2 µM and 29.2 µM, respectively.

Take `CC(C)(C)OC(=O)N1OC2CCC1C21CCN(c2ccc(N3C[C@H](COS(C)(=O)=O)OC3=O)cc2F)CC1` (stereo partly drawn): the MIC in data set [11] amounted to 118 µM; in data set [1] it was 67.4 µM.

`CC(C)(C)OC(=O)N1OC2CCC1C21CCN(c2ccc([N+](=O)[O-])cc2F)CC1` (stereo not drawn): the MIC in [11] and in data set [1] was over 128 µM each time.
